According to ChEMBL document CHEMBL3864121, “Development of ebsulfur analogues as potent antibacterials against methicillin-resistant Staphylococcus aureus” (Bioorg Med Chem, 2016):
Active and inactive are the calls of the source.

Columns and labels:
Staphylococcus aureus [1] = experiment: Antibacterial activity against methicillin-resistant Staphylococcus aureus C14 measured after overnight incubation by broth double-dilution method; assay type: functional
Procedure, shortened: (§1)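 MIC by broth double-dilution in liquid Mueller-Hinton medium. Values are reported in µg/mL.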

Staphylococcus aureus [2] = experiment: Antibacterial activity against methicillin-resistant Staphylococcus aureus G12 measured after overnight incubation by broth double-dilution method; assay type: functional; procedure, shortened: as §1
Staphylococcus aureus [3] = experiment: Antibacterial activity against methicillin-resistant Staphylococcus aureus BRS3 measured after overnight incubation by broth double-dilution method; assay type: functional; procedure, shortened: as §1
[4] = Cytotoxicity against HEK293 cells assessed as cell death at […] measured after 24 hrs by resazurin dye-based fluorescence analysis relative to untreated control; assay type: toxicity; conditions: human, hek293, 24 h
Staphylococcus aureus [5] = experiment: Antibacterial activity against methicillin-resistant Staphylococcus aureus S17 measured after overnight incubation by broth double-dilution method; assay type: functional; procedure, shortened: as §1
Staphylococcus aureus [6] = experiment: Antibacterial activity against methicillin-resistant Staphylococcus aureus C2 measured after overnight incubation by broth double-dilution method; assay type: functional; procedure, shortened: as §1
Staphylococcus aureus [7] = experiment: Antibacterial activity against methicillin-resistant Staphylococcus aureus 1 measured after overnight incubation by broth double-dilution method; assay type: functional; procedure, shortened: as §1
Staphylococcus aureus [8] = experiment: Antibacterial activity against methicillin-resistant Staphylococcus aureus NRS51 measured after overnight incubation by broth double-dilution method; assay type: functional; procedure, shortened: as §1
Staphylococcus aureus [9] = experiment: Antibacterial activity against methicillin-resistant Staphylococcus aureus ATCC 33591 measured after overnight incubation by broth double-dilution method; assay type: functional; procedure, shortened: as §1
[10] = tested on: Staphylococcus epidermidis; experiment: Antibiofilm activity against Staphylococcus epidermidis ATCC 35984 assessed as reduction of biofilm at […] ug/ml measured after 24 hrs by crystal violet staining based method relative to control; assay type: functional, RP62A; set-up: scale not given: the % may be the effect or the level left
Staphylococcus aureus [11] = experiment: Antibacterial activity against methicillin-sensitive Staphylococcus aureus ATCC 29213 measured after overnight incubation by broth double-dilution method; assay type: functional; procedure, shortened: as §1
Staphylococcus aureus [12] = experiment: Antibacterial activity against methicillin-resistant Staphylococcus aureus NRS4 measured after overnight incubation by broth double-dilution method; assay type: functional; procedure, shortened: as §1
Staphylococcus aureus [13] = experiment: Antibacterial activity against methicillin-sensitive Staphylococcus aureus ATCC 6538 measured after overnight incubation by broth double-dilution method; assay type: functional; procedure, shortened: as §1
Staphylococcus aureus [14] = experiment: Antibacterial activity against methicillin-resistant Staphylococcus aureus NRS77 measured after overnight incubation by broth double-dilution method; assay type: functional; procedure, shortened: as §1
Enterococcus = experiment: Antibacterial activity against Vancomycin-resistant Enterococcus measured after overnight incubation by broth double-dilution method; assay type: functional; procedure, shortened: as §1
Staphylococcus aureus [15] = experiment: Antibacterial activity against methicillin-resistant Staphylococcus aureus USA100 measured after overnight incubation by broth double-dilution method; assay type: functional; procedure, shortened: as §1
Staphylococcus aureus [16] = experiment: Antibacterial activity against methicillin-resistant Staphylococcus aureus USA200 measured after overnight incubation by broth double-dilution method; assay type: functional; procedure, shortened: as §1
Staphylococcus aureus [17] = experiment: Antibacterial activity against methicillin-resistant Staphylococcus aureus S14 measured after overnight incubation by broth double-dilution method; assay type: functional; procedure, shortened: as §1
Staphylococcus aureus [18] = experiment: Antibacterial activity against methicillin-resistant Staphylococcus aureus G1 measured after overnight incubation by broth double-dilution method; assay type: functional; procedure, shortened: as §1
Staphylococcus aureus [19] = experiment: Antibacterial activity against methicillin-sensitive Staphylococcus aureus ATCC 25923 measured after overnight incubation by broth double-dilution method; assay type: functional; procedure, shortened: as §1
Staphylococcus aureus [20] = experiment: Antibacterial activity against methicillin-resistant Staphylococcus aureus C19 measured after overnight incubation by broth double-dilution method; assay type: functional; procedure, shortened: as §1
Staphylococcus aureus [21] = experiment: Antibacterial activity against methicillin-resistant Staphylococcus aureus C1 measured after overnight incubation by broth double-dilution method; assay type: functional; procedure, shortened: as §1
Staphylococcus aureus [22] = experiment: Antibacterial activity against methicillin-resistant Staphylococcus aureus USA300 measured after overnight incubation by broth double-dilution method; assay type: functional; procedure, shortened: as §1
Staphylococcus aureus [23] = experiment: Antibacterial activity against methicillin-resistant Staphylococcus aureus USA600 measured after overnight incubation by broth double-dilution method; assay type: functional; procedure, shortened: as §1
Staphylococcus aureus [24] = experiment: Antibacterial activity against methicillin-resistant Staphylococcus aureus G6 measured after overnight incubation by broth double-dilution method; assay type: functional; procedure, shortened: as §1
Staphylococcus aureus [25] = experiment: Antibacterial activity against methicillin-resistant Staphylococcus aureus G14 measured after overnight incubation by broth double-dilution method; assay type: functional; procedure, shortened: as §1
Staphylococcus aureus [26] = experiment: Antibacterial activity against methicillin-resistant Staphylococcus aureus S24 measured after overnight incubation by broth double-dilution method; assay type: functional; procedure, shortened: as §1
Staphylococcus aureus [27] = experiment: Antibacterial activity against methicillin-resistant Staphylococcus aureus 2 measured after overnight incubation by broth double-dilution method; assay type: functional; procedure, shortened: as §1
[28] = tested on: Mycolicibacterium smegmatis; experiment: Antibacterial activity against Mycobacterium smegmatis MC2-155 measured after overnight incubation by broth double-dilution method; assay type: functional; conditions: str. MC2 155; procedure, shortened: as §1
Staphylococcus aureus [29] = experiment: Antibacterial activity against methicillin-resistant Staphylococcus aureus S22 measured after overnight incubation by broth double-dilution method; assay type: functional; procedure, shortened: as §1
Enterococcus faecalis [30] = experiment: Antibacterial activity against Enterococcus faecalis ATCC 29212 measured after overnight incubation by broth double-dilution method; assay type: functional
Procedure, shortened: (§2)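 MIC by broth double-dilution in Mueller-Hinton medium. Re-testing at the time-kill inoculum used 1×10^6 CFU/mL.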

Enterococcus faecium = experiment: Antibacterial activity against Enterococcus faecium BM4105-RF measured after overnight incubation by broth double-dilution method; assay type: functional; procedure, shortened: as §1
Staphylococcus aureus [31] = experiment: Antibacterial activity against methicillin-resistant Staphylococcus aureus C7 measured after overnight incubation by broth double-dilution method; assay type: functional; procedure, shortened: as §1
Staphylococcus aureus [32] = experiment: Antibacterial activity against methicillin-resistant Staphylococcus aureus C16 measured after overnight incubation by broth double-dilution method; assay type: functional; procedure, shortened: as §1
[33] = tested on: Staphylococcus epidermidis; experiment: Antibacterial activity against Staphylococcus epidermidis ATCC 35984 measured after overnight incubation by broth double-dilution method; assay type: functional; conditions: RP62A; procedure, shortened: as §2
Listeria monocytogenes = experiment: Antibacterial activity against Listeria monocytogenes ATCC 19115 measured after overnight incubation by broth double-dilution method; assay type: functional; procedure, shortened: as §2
Enterococcus faecalis [34] = experiment: Antibacterial activity against Enterococcus faecalis ATCC 49533 measured after overnight incubation by broth double-dilution method; assay type: functional; procedure, shortened: as §2
Staphylococcus aureus [35] = experiment: Antibiofilm activity against methicillin-sensitive Staphylococcus aureus ATCC 6538 assessed as reduction of biofilm at […] measured after 24 hrs by crystal violet staining based method relative to control; assay type: functional; set-up: scale not given: the % may be the effect or the level left
Mus musculus = species: Mus musculus; experiment: Cytotoxicity against mouse RBCs assessed as hemolysis at 0.24 to 31.2 ug/ml measured after 1 hr; assay type: toxicity; conditions: erythrocyte
Procedure, shortened: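 Murine red blood cells were exposed to compounds at various concentrations, with amikacin as a control. Percent hemolysis was scored against untreated cells (0%) and 1% Triton X (100%).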

Staphylococcus aureus [36] = experiment: Bacteriostatic activity against methicillin-resistant Staphylococcus aureus S22 at MIC measured up to 3 to 6 hrs by time kill analysis; assay type: functional
Staphylococcus aureus [37] = experiment: Bacteriostatic activity against methicillin-resistant Staphylococcus aureus S22 at 0.5 times MIC measured up to 3 to 6 hrs by time kill analysis; assay type: functional
Staphylococcus aureus [38] = experiment: Antibacterial activity against methicillin-resistant Staphylococcus aureus S22 using 1 10^6CFU/ml measured after overnight incubation by broth double-dilution method; assay type: functional
[39] = tested on: Staphylococcus epidermidis RP62A; experiment: Inhibition of thioredoxin reductase in Staphylococcus epidermidis ATCC 35984 assessed as induction of ROS production at 1 to 4 times MIC measured after 1 hr by DCFH-DA staining-based fluorescence microscopic analysis
Procedure, shortened: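 Untreated cells served as the negative control and 1 mM H2O2 as the positive control. Cells were stained with DCFH-DA (40 µg/mL) and ROS were visualized by fluorescence microscopy.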

Staphylococcus aureus [40] = experiment: Bacteriostatic activity against methicillin-resistant Staphylococcus aureus S22 at 4 times MIC measured after 24 hrs by time kill analysis; assay type: functional
[41] = Cytotoxicity against mouse RBCs assessed as hemolysis up to […] measured after 1 hr; assay type: toxicity, Erythrocyte; conditions: mouse red blood cells, read-out: Activity

COc1cc(OC)cc(-n2sc3ccccc3c2=O)c1
50%: Activity [10]
3.9 µg/mL: MIC (Enterococcus faecium)
≤ 0.25 µg/mL: MIC (Staphylococcus aureus [6]) | MIC (Staphylococcus aureus [7]) | MIC (Staphylococcus aureus [9]) | MIC (Staphylococcus aureus [11]) | MIC (Staphylococcus aureus [17]) | MIC (Staphylococcus aureus [20]) | MIC (Staphylococcus aureus [22]) | MIC (Staphylococcus aureus [25]) | MIC (Staphylococcus aureus [26])
40%: Activity (Staphylococcus aureus [35])
2 µg/mL: MIC (Staphylococcus aureus [1]) | MIC (Staphylococcus aureus [3]) | MIC (Staphylococcus aureus [12]) | MIC (Staphylococcus aureus [14]) | MIC (Staphylococcus aureus [23]) | MIC [28] | MIC (Enterococcus faecalis [30]) | MIC (Staphylococcus aureus [32]) | MIC (Listeria monocytogenes)
7.8 µg/mL: MIC (Enterococcus faecalis [34])
> 20%: Activity [4]
0.5 µg/mL: MIC (Staphylococcus aureus [2]) | MIC (Enterococcus) | MIC (Staphylococcus aureus [15]) | MIC (Staphylococcus aureus [16]) | MIC (Staphylococcus aureus [19]) | MIC (Staphylococcus aureus [21]) | MIC (Staphylococcus aureus [29]) | MIC (Staphylococcus aureus [31])
1 µg/mL: MIC (Staphylococcus aureus [5]) | MIC (Staphylococcus aureus [8]) | MIC (Staphylococcus aureus [13]) | MIC (Staphylococcus aureus [18]) | MIC (Staphylococcus aureus [24]) | MIC (Staphylococcus aureus [27])
0.25 µg/mL: MIC [33]

CCCCCCCCn1sc2ccccc2c1=O
≤ 0.25 µg/mL: MIC (Staphylococcus aureus [17]) | MIC (Staphylococcus aureus [18])
> 125 µg/mL: MIC (Enterococcus faecalis [30]) | MIC (Enterococcus faecalis [34])
active: Activity (Staphylococcus aureus [36]) | Activity (Staphylococcus aureus [37]) | Activity (Staphylococcus aureus [38]) | Activity [39] | Activity (Staphylococcus aureus [40])
Non-Toxic: Activity (Mus musculus)
≤ 20%: hemolysis at 1 h [41]
2 µg/mL: MIC (Staphylococcus aureus [15]) | MIC (Staphylococcus aureus [22]) | MIC [28] | MIC (Enterococcus faecium) | MIC (Staphylococcus aureus [32])
0.5 µg/mL: MIC (Staphylococcus aureus [6]) | MIC (Staphylococcus aureus [7]) | MIC (Staphylococcus aureus [9]) | MIC (Enterococcus) | MIC (Staphylococcus aureus [20])
> 20%: Activity [4]
40%: Activity (Staphylococcus aureus [35])
1 µg/mL: MIC (Staphylococcus aureus [1]) | MIC (Staphylococcus aureus [2]) | MIC (Staphylococcus aureus [3]) | MIC (Staphylococcus aureus [5]) | MIC (Staphylococcus aureus [8]) | MIC (Staphylococcus aureus [11]) | MIC (Staphylococcus aureus [12]) | MIC (Staphylococcus aureus [13]) | MIC (Staphylococcus aureus [14]) | MIC (Staphylococcus aureus [19]) | MIC (Staphylococcus aureus [21]) | MIC (Staphylococcus aureus [24]) | MIC (Staphylococcus aureus [25]) | MIC (Staphylococcus aureus [26]) | MIC (Staphylococcus aureus [27]) | MIC (Staphylococcus aureus [29]) | MIC (Staphylococcus aureus [31]) | MIC [33] | MIC (Listeria monocytogenes)
3.9 µg/mL: MIC (Staphylococcus aureus [16]) | MIC (Staphylococcus aureus [23])
